# Source: ChEMBL document CHEMBL1140227, “Histone deacetylase inhibitors through click chemistry” (J Med Chem, 2008)
# Key:
# Format in all cases: functional
# MOLT-4 = experiment: Growth inhibition of human MOLT4 cells at 10 uM relative to control; conditions: values are per cent of control
# How it was run: (§1)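 Single-dose preliminary screen in the NCI human cancer cell line panel, run by the NIH. Percent inhibition of cell line growth was calculated by comparison with untreated samples.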
# CCRF-CEM = experiment: Growth inhibition of human CCRF-CEM cells at 10 uM relative to control; conditions: values are per cent of control; how it was run: as §1
# 786-0 = experiment: Growth inhibition of human 786-0 cells at 10 uM relative to control; conditions: values are per cent of control; how it was run: as §1
# cells [1] = conditions: Homo sapiens, Cancer cell lines
# [2] = Growth inhibition of human RPMI8266 cells at 10 uM relative to control; conditions: values are per cent of control; how it was run: as §1
# SN12C = experiment: Growth inhibition of human SN12C cells at 10 uM relative to control; conditions: values are per cent of control; how it was run: as §1
# NCI-H522 = experiment: Growth inhibition of human NCI-H522 cells at 10 uM relative to control; conditions: values are per cent of control; how it was run: as §1
# UACC-257 = experiment: Growth inhibition of human UACC257 cells at 10 uM relative to control; conditions: values are per cent of control
# How it was run: (§2)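 Single-dose NCI human tumour cell line screen, run by the NIH. Percent inhibition of cell line growth was calculated by comparison with untreated samples.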
# HOP-62 = experiment: Growth inhibition of human HOP62 cells at 10 uM relative to control; conditions: values are per cent of control; how it was run: as §1
# M14 = experiment: Growth inhibition of human M14 cells at 10 uM relative to control; conditions: values are per cent of control; how it was run: as §1
# SK-MEL-28 = experiment: Growth inhibition of human SK-MEL-28 cells at 10 uM relative to control; conditions: values are per cent of control; how it was run: as §1
# PC-3 = experiment: Growth inhibition of human PC3 cells at 10 uM relative to control; conditions: values are per cent of control; how it was run: as §1
# SK-OV-3 = experiment: Growth inhibition of human SKOV3 cells at 10 uM relative to control; conditions: values are per cent of control; how it was run: as §1
# cells [3] = conditions: Homo sapiens, Cancer cell lines; remark: listed apart in the source
# UO-31 = experiment: Growth inhibition of human UO31 cells at 10 uM relative to control; conditions: values are per cent of control; how it was run: as §2
# NCI-H23 = experiment: Growth inhibition of human NCI-H23 cells at 10 uM relative to control; conditions: values are per cent of control; how it was run: as §1
# T47D = experiment: Growth inhibition of human T47D cells at 10 uM relative to control; conditions: values are per cent of control; how it was run: as §2
# NCI/ADR-RES = experiment: Growth inhibition of human NCI/ADR-RES cells at 10 uM relative to control; conditions: values are per cent of control; how it was run: as §1
# A549 = experiment: Growth inhibition of human A549 cells at 10 uM relative to control; conditions: values are per cent of control; how it was run: as §1
# HL-60(TB) = experiment: Growth inhibition of human HL-60(TB) cells at 10 uM relative to control; conditions: read-out: INH
# How it was run: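 Single-dose cell line screen run by the NCI (NIH) in its human cancer cell line panel, which includes the leukemia line HL-60(TB). Percent growth inhibition was calculated by comparison with untreated samples.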
# MCF7 = experiment: Growth inhibition of human MCF7 cells at 10 uM relative to control; conditions: values are per cent of control; how it was run: as §1
# NCI-H460 = experiment: Growth inhibition of human NCI-H460 cells at 10 uM relative to control; conditions: values are per cent of control; how it was run: as §1
# LOX IMVI = experiment: Growth inhibition of human LOXIMVI cells at 10 uM relative to control; conditions: values are per cent of control; how it was run: as §1
# COLO 205 = experiment: Growth inhibition of human COLO205 cells at 10 uM relative to control; conditions: values are per cent of control; how it was run: as §1
# DU-145 = experiment: Growth inhibition of human DU145 cells at 10 uM relative to control; conditions: values are per cent of control; how it was run: as §1
# CAKI-1 = experiment: Growth inhibition of human Caki1 cells at 10 uM relative to control; conditions: values are per cent of control; how it was run: as §1
# MDA-MB-435 = experiment: Growth inhibition of human MDA-MB-435 cells at 10 uM relative to control; conditions: values are per cent of control; how it was run: as §1
# UACC-62 = experiment: Growth inhibition of human UACC62 cells at 10 uM relative to control; conditions: values are per cent of control; how it was run: as §2
# Melanoma cell = experiment: cells; conditions: Homo sapiens
# U-251 = experiment: Growth inhibition of human U251 cells at 10 uM relative to control; conditions: values are per cent of control; how it was run: as §2
# SNB-75 = experiment: Growth inhibition of human SNB75 cells at 10 uM relative to control; conditions: values are per cent of control; how it was run: as §2
structure (smiles),measurement,setting,value
O=C(/C=C/c1cn(CC(=O)Nc2ccccc2)nn1)NO,"growth, % of control at 10 µM",MOLT-4,62.2%
same,"growth, % of control at 10 µM",CCRF-CEM,57.1%
same,"growth, % of control at 10 µM",786-0,69.5%
same,inhibition at 10 µM,cells [1],74%
same,"growth, % of control at 10 µM",[2],64.2%
same,"growth, % of control at 10 µM",SN12C,89%
same,"growth, % of control at 10 µM",NCI-H522,41%
same,"growth, % of control at 10 µM",UACC-257,54.4%
same,"growth, % of control at 10 µM",HOP-62,43.1%
same,"growth, % of control at 10 µM",M14,60%
same,"growth, % of control at 10 µM",SK-MEL-28,93.4%
same,"growth, % of control at 10 µM",PC-3,79.7%
same,"growth, % of control at 10 µM",SK-OV-3,79.5%
same,growth percent at 10 µM,cells [3],71%
same,"growth, % of control at 10 µM",UO-31,74%
same,"growth, % of control at 10 µM",NCI-H23,82.8%
same,"growth, % of control at 10 µM",T47D,56.6%
same,"growth, % of control at 10 µM",NCI/ADR-RES,13.4%
same,"growth, % of control at 10 µM",A549,91.2%
same,"growth, % of control at 10 µM",HL-60(TB),153%
same,"growth, % of control at 10 µM",MCF7,95.8%
same,"growth, % of control at 10 µM",NCI-H460,86.1%
same,"growth, % of control at 10 µM",LOX IMVI,95.4%
same,"growth, % of control at 10 µM",COLO 205,117%
same,"growth, % of control at 10 µM",DU-145,87.8%
same,"growth, % of control at 10 µM",CAKI-1,81.7%
same,"growth, % of control at 10 µM",MDA-MB-435,63.4%
same,"growth, % of control at 10 µM",UACC-62,70.8%
same,inhibition at 10 µM,Melanoma cell,69%
same,"growth, % of control at 10 µM",U-251,86.6%
same,"growth, % of control at 10 µM",SNB-75,88.5%
